High-throughput results (PubChem BioAssay)
TRPC4 block – inhibitors of mouse TRPC4 channel, primary screen, Fluo4 calcium, HEK293 TRPC4beta/mu-opioid cells; DAMGO-evoked Fluo4 calcium flux; hits give low values; B-score at 10 µM; 300,000 tested, 0.39% active; AID 2247, 2010;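 active = B-score over 3 SD under the library average, no early fluorescence shift, positive overall ratio signal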
Target sequence (Q9QUQ5 whole entry, looked up): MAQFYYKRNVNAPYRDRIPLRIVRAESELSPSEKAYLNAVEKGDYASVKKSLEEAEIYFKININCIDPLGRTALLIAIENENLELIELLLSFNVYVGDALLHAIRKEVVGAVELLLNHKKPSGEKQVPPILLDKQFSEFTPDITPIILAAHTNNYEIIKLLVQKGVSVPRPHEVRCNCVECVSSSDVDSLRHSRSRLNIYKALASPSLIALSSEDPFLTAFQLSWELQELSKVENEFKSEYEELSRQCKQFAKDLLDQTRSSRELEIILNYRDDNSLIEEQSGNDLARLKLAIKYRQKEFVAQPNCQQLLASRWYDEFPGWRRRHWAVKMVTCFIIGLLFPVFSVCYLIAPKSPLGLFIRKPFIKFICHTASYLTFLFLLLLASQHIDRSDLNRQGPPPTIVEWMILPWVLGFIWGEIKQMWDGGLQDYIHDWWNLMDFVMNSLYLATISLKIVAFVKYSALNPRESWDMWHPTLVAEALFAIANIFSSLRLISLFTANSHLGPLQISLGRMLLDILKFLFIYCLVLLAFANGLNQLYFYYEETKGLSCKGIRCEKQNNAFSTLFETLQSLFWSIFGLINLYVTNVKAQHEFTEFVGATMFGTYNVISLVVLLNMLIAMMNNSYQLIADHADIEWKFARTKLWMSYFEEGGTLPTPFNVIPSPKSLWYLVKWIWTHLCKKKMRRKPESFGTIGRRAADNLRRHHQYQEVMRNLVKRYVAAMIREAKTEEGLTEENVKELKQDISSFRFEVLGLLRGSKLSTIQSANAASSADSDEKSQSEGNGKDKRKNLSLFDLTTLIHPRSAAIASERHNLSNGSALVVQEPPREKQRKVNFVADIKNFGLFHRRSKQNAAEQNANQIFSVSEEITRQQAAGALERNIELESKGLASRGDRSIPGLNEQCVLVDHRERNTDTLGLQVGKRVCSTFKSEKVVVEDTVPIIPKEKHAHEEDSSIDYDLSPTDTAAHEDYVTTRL
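Assay system: HEK293 cells with stable TRPC4beta plus mu-opioid receptor expression. Dosing: single dose. Measured by: Fluo4 Ca2+ flux fluorescence. Also added: DAMGO in two steps, submaximal then maximal. Read-out: B score from integrated Fluo4 fluorescence ratio.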
TRPC4 PAM – positive allosteric modulators of TRPC4, primary screen, cell-based, mouse TRPC4beta, HEK293 mu-opioid, Fluo-4 calcium. Short transient receptor potential channel 4 (Mus musculus), Q9QUQ5. B-score at 10 µM. AID 2227, 2009. DAMGO EC20, Fluo-4 Ca2+ flux; hits give high values. 310,000 tested, 0.42% active;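 active = B-score of calcium response area above 5 SD of library B-scores, with initial fluorescence ratio within 5 SD of library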;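 note: B-score of integrated fluorescence ratio over time as area under calcium response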
TRPC6 act – mouse TRPC6 channel activators, primary screen, cell-based, HEK293, membrane potential dye | B-score at 10 µM | HEK293-TRPC6 membrane potential dye fluorescence; hits give high values | 310,000 tested, 0.13% active | Short transient receptor potential channel 6 (Mus musculus), Q61143;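 active = B-score of the integrated fluorescence ratio above library mean plus 3 SD, and starting fluorescence ratio within library mean plus 5 SD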;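 note: higher score means more depolarization so channel activation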
Kir21 inh – inhibitors of mouse Kir2.1 inward-rectifier potassium channel. Inward rectifier potassium channel 2 (Mus musculus), P35561. HEK293-Kir2.1, FluxOR thallium flux fluorescence; hits give low values. B-score at 10 µM. 310,000 tested, 0.85% active;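 active = fluorescence ratio B-score at or below minus 3 SD of library scores, with starting-brightness B-score within 2 SD, cut at about -4.2 in these data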;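 note: channel flux triggered by added potassium and thallium sulfate stimulus; B-score of peak minus minimum fluorescence over baseline after thallium stimulus; more negative B-score means stronger Kir2.1 block with less thallium influx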
TRPC6 inhibitor – mouse TRPC6 channel inhibitors, primary screen, cell-based, HEK293, membrane potential dye. ACh-evoked depolarization; hits give low values. AID 2553, 2010. 310,000 tested, 1.1% active. B-score at 10 µM. Short transient receptor potential channel 6 (Mus musculus), Q61143;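 active = B-score under library mean minus 3 SD, initial fluorescence not abnormally high, positive integrated signal ratio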;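 note: B-score derived from integrated fluorescence ratio over the kinetic read; more negative B-score means stronger inhibition of depolarization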
TRPC4 agonist – activators of mouse TRPC4 channel, primary screen, Fluo4 calcium, HEK293 TRPC4beta/mu-opioid cells | Short transient receptor potential channel 4 (Mus musculus), Q9QUQ5 | Fluo4 calcium fluorescence; hits give high values | B-score at 10 µM | 310,000 tested, 0.49% active | AID 2237, 2010;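 active = B-score above 5 SD of library B-scores, and initial fluorescence ratio not above library mean plus 5 SD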;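 note: positive B-score marks a calcium rise read as TRPC4 activation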
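Assay system: HEK293 stable line with TRPC4beta plus mu-opioid receptor; schedule: 45 min room-temperature Fluo4 loading, 110 s read; technique: kinetic Fluo4 calcium fluorescence; evaluation: integrated baseline-normalised fluorescence ratio, converted to per-well B score; controls: buffer (low) and maximal DAMGO (high)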
TRPC4 spec 2 – second selectivity test of TRPC6 inhibitors: effect on mouse TRPC4; shares compounds with TRPC6 inhibitor; HEK293 TRPC4/MOR, membrane potential dye fluorescence; channel activated by saturating DAMGO dose; inhibition, % at 10 µM; 920 tested, 42% active; AID 2776;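 active = compounds whose fluorescence signal differed from control wells by over 3 SD, either direction, in both duplicate plates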
TRPC4 spec – mouse TRPC4 modulation by TRPC6 hits, confirmation, selectivity assay for TRPC6 inhibitor project, cell-based, HEK293 TRPC4/mu-opioid, membrane potential dye | shares compounds with TRPC6 inhibitor | membrane potential fluorescence | activity change, negative = inhibition, % at 10 µM | 920 tested, 61% active;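 active = rise or fall in signal beyond 3 SD of buffer-only wells in both replicate plates, either sign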;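 note: integrated kinetic ratio of fluorescence range over baseline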
HEK293 MPD ctr 2-1 – nonspecific membrane potential effects, parental HEK293, confirmation, counter-screen for TRPC6 inhibitor project, cell-based, second counter screen; shares compounds with TRPC6 inhibitor; parental HEK293 membrane potential dye fluorescence; maximal acetylcholine challenge after compound addition; signal change vs control, % at 10 µM; 920 tested, 31% active;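 active = membrane potential signal moving either way by over 3 SD of the maximum-effect control, in both duplicate plates, meaning non-specific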
HEK293 MPD ctr-1 – membrane potential modulation in parental HEK293, confirmation, counter-screen for TRPC6 inhibitor project, cell-based; shares compounds with TRPC6 inhibitor; parental HEK293 membrane potential dye fluorescence; membrane potential signal change, % at 10 µM; 920 tested, 60% active; AID 2780, 2010;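 active = membrane potential signal shifting up or down by more than 3 SD of buffer-only wells, on both duplicate plates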
HEK293 MPD ctr-2 – parental HEK293 membrane potential modulation, confirmation, counter-screen for TRPC6 modulator project, cell-based. shares compounds with TRPC6 inhibitor. membrane potential dye fluorescence. membrane potential signal change, % at 10 µM. 2,400 tested, 51% active. AID 488924, 2010;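 active = membrane potential signal moves up or down beyond 5 SD from buffer-only wells, on both duplicate plates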
HEK293 MPD ctr 2-2 – second check of TRPC6 modulator effects in parental HEK293 cells. shares compounds with TRPC6 inhibitor. membrane potential dye fluorescence; after compound, maximal acetylcholine stimulation. inhibition, % at 10 µM. 2,400 tested, 14% active;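 active = membrane potential signal drops by more than 5 SD from the mean control signal, in both duplicate plates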;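 note: plate controls were acetylcholine ECmax control wells for no effect and buffer only wells for full effect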
TRPC4/MOR mod – TRPC4 modulation by TRPC6 hit compounds, confirmation, selectivity assay for TRPC6 modulator project, cell-based, HEK293 TRPC4/mu-opioid, membrane potential dye, mouse; shares compounds with TRPC6 inhibitor; 2,400 tested, 69% active; membrane potential fluorescence; AID 488927, 2010; percent change from control (negative = decrease, positive = increase), % at 10 µM;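 active = membrane potential signal moved up or down beyond 5 SD of buffer control wells, in both duplicate plates, actives on both sides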;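 note: plate controls were assay buffer wells for no effect and DAMGO maximal-effect wells for full effect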
TRPC4/MOR inh 2 – second check of whether TRPC6 modulators also affect mouse TRPC4 | shares compounds with TRPC6 inhibitor | HEK293 TRPC4/mu-opioid, membrane potential dye fluorescence; stimulated with maximal-effect DAMGO | inhibition, % at 10 µM | 2,400 tested, 55% active | AID 488928;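 active = drop in membrane potential signal beyond 5 SD of the control wells in both duplicate plates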;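 note: TRPC4 counter screen for TRPC6 hits run under conditions tuned for TRPC6 not TRPC4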
TRPC6 inh conf – mouse TRPC6 channel inhibitors, confirmation, HEK293 cells, membrane potential dye, duplicate; shares compounds with TRPC6 inhibitor; ACh-evoked depolarization; inhibition, % at 10 µM; 3,300 tested, 43% active;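 active = fluorescence ratio falls more than 5 SD below the full-stimulation control mean, in both duplicate runs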;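 note: integrated fluorescence ratio of peak minus minimum over baseline after agonist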
TRPC6 act conf – mouse TRPC6 channel activators, confirmation, HEK293 cells, membrane potential dye, duplicate | shares compounds with TRPC6 inhibitor | HEK293-TRPC6 membrane potential dye fluorescence, FDSS | activation, % at 10 µM | 2,800 tested, 11% active;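 active = ratio signal rise beyond 5 SD above unstimulated control wells' mean, seen in both duplicate runs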;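 note: plate controls were buffer EC0 wells for no effect and acetylcholine ECmax response for full effect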
The depositor's hits bear a star; i = inactive; . = no result shown; + = active, no number. Rows were chosen to be rich in hits. Some 2.9% of all compounds tested hit in one or more screens of this group.

SMILES | TRPC4 block | TRPC4 PAM | TRPC6 act | Kir21 inh | TRPC6 inhibitor | TRPC4 agonist | HEK293 MPD ctr-2 | HEK293 MPD ctr 2-2 | TRPC4/MOR mod | TRPC4/MOR inh 2 | TRPC6 inh conf | TRPC6 act conf | others
COC(=O)c1c(C(=O)OC)c(C)n(Cc2cccnc2)c1C | i | i | i | -1.08 | i | i | . | . | . | . | . | .
CCN(CC)CC(=O)Nc1ccc(/C(C)=N/NC2=NCCN2)cc1 | i | i | i | -1.3 | -8.01* | i | . | . | . | . | i | i | TRPC4 spec 2=i;TRPC4 spec=-12.2%*;HEK293 MPD ctr 2-1=i;HEK293 MPD ctr-1=i
Cc1cccc(C(=O)NN2C(=O)C3C(c4ccccc4)C=CC(c4ccccc4)C3C2=O)c1 (centres undefined) | i | i | i | 0.29 | -5* | i | i | i | i | i | i | i
COc1cccc(NC(=O)CSc2nccn2-c2cccc(OC)c2)c1 | i | i | i | -1.47 | i | i | . | . | . | . | . | .
CCN(CC)C1CC(=O)N(c2cccc(Cl)c2)C1=O (centres undefined) | i | i | i | 0.16 | i | i | . | . | . | . | . | .
CCOC(=O)C1CCN(C(=O)c2ccccc2Oc2ccccc2)CC1 | i | i | i | -0.76 | i | i | . | . | . | . | . | .
CN(C)C(=O)c1nnc(Cc2ccc(Cl)cc2)o1 | i | i | i | 1.02 | i | i | . | . | . | . | . | .
O=C(NCCOc1ccccc1F)c1cc([N+](=O)[O-])ccc1N1CCOCC1 | i | i | i | 3.34 | i | i | . | . | . | . | . | .
O=C(NCc1ccc(F)cc1)c1ccc(CS(=O)(=O)c2ccc(Br)cc2)o1 | i | i | i | 0.13 | i | i | . | . | . | . | . | .
Cc1cc(Cn2ccnc2)c(C)cc1Cn1ccnc1 | i | i | i | 0.27 | i | i | . | . | . | . | . | .
COc1cc(/C=C/C(=O)c2ccc3c(c2)OCO3)cc(Cl)c1O | i | i | 52.3* | -9.65 | i | 100* | + | + | 257.5%* | 53.5%* | . | 342.0%*
COc1ccc2nc(C)cc(NCCN3CCOCC3)c2c1 | i | i | i | 1.13 | -9.52* | i | -327.5%* | 88.0%* | -64.5%* | 54.0%* | 65.0%* | i
N=c1n(CC(=O)c2cccs2)c2ccccc2n1Cc1ccccc1 | i | i | i | -2.95 | -9.73* | i | . | . | . | . | 64.7%* | i | TRPC4 spec 2=33.0%*;TRPC4 spec=i;HEK293 MPD ctr 2-1=i;HEK293 MPD ctr-1=2.0%*
COc1ccc(Nc2nc(C)c3ccccc3n2)cc1 | i | i | i | 1.04 | i | i | . | . | . | . | . | .
O=C(N/N=C\c1c[nH]c2ccccc12)c1ccc(O)cc1 | i | i | i | -1.12 | i | i | . | . | . | . | . | .
N=c1c2c(n(Cc3ccccc3)c3c1CCC3)CCC2 | -6* | i | i | 0.6 | -7.6* | i | . | . | . | . | 65.0%* | i | TRPC4 spec 2=68.0%*;TRPC4 spec=-23.6%*;HEK293 MPD ctr 2-1=19.5%*;HEK293 MPD ctr-1=-394.0%*
Cn1cnc2cc(NC(=O)c3ccc(Cl)cc3)ccc21 | i | i | i | 1.5 | -5.32* | i | i | i | -11.0%* | i | i | i
COc1ccc(Cc2nnc(SCC(=O)N3CCCC3)o2)cc1 | i | i | i | -1.35 | i | i | . | . | . | . | . | .
COc1ccc(S(=O)(=O)N2CCCCCC2)cc1Br | i | i | i | -0.9 | -6.4* | i | i | i | 9.0%* | i | 46.5%* | i
COCCCNC(=O)C1CCC(CNS(=O)(=O)c2ccc(C)cc2)CC1 (centres undefined) | i | i | i | 1.03 | -6.29* | i | 99.0%* | i | 22.5%* | i | i | i
O=C(NC(=S)NC1CCSC1=O)c1cccs1 (centres undefined) | i | i | i | -0.79 | -6.37* | i | i | i | i | i | i | i
Cc1cc(N2CCC(C)CC2)c(F)cc1[N+](=O)[O-] | i | i | i | 0.19 | i | i | . | . | . | . | . | .
